28 molecules from ChEMBL document CHEMBL4373632, “3D QSAR-based design and liquid phase combinatorial synthesis of 1,2-disubstituted benzimidazole-5-carboxylic acid and 3-substituted-5H-benzimidazo[1,2-d][1,4]benzodiazepin-6(7H)-one derivatives as anti-mycobacterial agents” (Medchemcomm, 2019) can be followed below.

Values after ≈ are worked out from the molar mass of the structure shown.

Data set [1] has as its system Mycobacterium tuberculosis. Description: Antimycobacterial activity against Mycobacterium tuberculosis H37Rv after 14 days. The format is functional. The following applies: 336 h. In short, it runs like this:
(§1)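 Mtb H37Rv grown in MB 7H9 (10% albumin dextrose saline, 0.2% glycerol, 0.05% tween-80) to OD600nm 0.2, diluted 1000× and added to 96-well plates with compounds (50 mM DMSO stocks). Tested range 0.05 to 50 μM. Incubated 37 °C for 14 days; MIC determined per standard protocol.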

Data set [2] deals with THP-1. Description: Cytotoxicity against human THP1 cells assessed as redution in cell viability at 10 uM by WST-1 assay. In kind it is cell-based. The conditions noted are these: thp-1, 10 µM. In short, it runs like this: (§2)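 THP-1 macrophages; viability read with the WST-1 cell proliferation kit following the manufacturer's protocol. Compounds came from 50 mM DMSO stocks, with 50 μM the highest final concentration tested.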

Data set [3] relates to Mycobacterium tuberculosis. Description: Antimycobacterial activity against Mycobacterium tuberculosis H37Rv infected in human THP-1 cells assessed as reduction in microbial growth after 4 days by ten-fold serial dilution method. The format is functional. In short, it runs like this: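 PMA-differentiated THP-1 macrophages (2 × 10^5 per well) infected with Mtb H37Rv at MOI 1:10. At 4 h, extracellular bacteria removed with 200 μg ml–1 amikacin in RPMI for 2 h. At 24 h, cells were washed and given RPMI with drug at non-cytotoxic concentration for 4 days. Lysis in PBS–0.1% Triton X-100, then 10-fold serial dilutions plated on MB 7H11 for 3–4 weeks at 37 °C. Triplicate wells, mean + S.E.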

The subject of data set [4] is THP-1. Description: Cytotoxicity against human THP1 cells assessed as redution in cell viability at 50 uM by WST-1 assay. The format is cell-based. The following applies: thp-1, 50 µM. In short, it runs like this:
as §2

The test system of data set [5] is Mycobacterium tuberculosis. Description: Antimycobacterial activity against Mycobacterium tuberculosis. In kind it is functional. In short, it runs like this: as §1
The nature of data set [6]: Lipophilicity, logP of compound. In kind it is physicochemical. The conditions noted are these: octanol/water.

In turn, `CC(C)c1nc2cc(C(=O)O)ccc2n1CC1CCN(C(=O)c2ccc(F)cc2)CC1` displayed an MIC in data set [1] of 50 µM (≈ 21.2 µg/mL).
For the molecule `COc1ccc(C(=O)N2CCC(Cn3c(C(C)C)nc4cc(C(=O)O)ccc43)CC2)cc1`, the minimum inhibitory concentration (MIC) in data set [1] was determined as 50 µM (≈ 21.8 µg/mL).
The same measure, in the same setting: the same measure for `CC(C)c1nc2cc(C(=O)O)ccc2n1-c1ccc(Br)cc1`: 50 µM (≈ 18 µg/mL).
Take `O=C1Cn2c(nc3ccccc32)-c2ccc(NC(=O)c3ccc([N+](=O)[O-])cc3)cc2N1`: in the data set on THP-1 [2], the Activity entry is given as “Non-Toxic”. The “fold change (FC)” value in data set [3] was 8 - 10. The same molecule returned an MIC in data set [1] of 0.195 µM (≈ 0.0806 µg/mL).
In data set [1], `O=C1Cn2c(nc3ccccc32)-c2ccc(NC(=O)c3ccc(Br)cc3)cc2N1` came in with an MIC of more than 50 µM.
On to `CCOC(=O)C(=O)Nc1ccc2c(c1)NC(=O)Cn1c-2nc2ccccc21`, for which the Activity result in the data set on THP-1 [4] is recorded as “Non-Toxic”. Moreover, in data set [1], the MIC stood at 0.78 µM (≈ 0.284 µg/mL).
With `Cc1ccc(C(=O)Nc2ccc3c(c2)NC(=O)Cn2c-3nc3ccccc32)cc1`, the Activity entry in the data set with THP-1 [2] is recorded as “Non-Toxic”. In data set [1], this molecule displayed a minimum inhibitory concentration (MIC) of 0.39 µM (≈ 0.149 µg/mL).
For `CC(C)c1nc2cc(C(=O)O)ccc2n1-c1ccc(C#N)cc1`, the MIC in data set [1] is 50 µM (≈ 15.3 µg/mL).
Consider `O=C1Cn2c(nc3ccccc32)-c2ccc(NC(=O)c3ccc(F)cc3)cc2N1`, for which the “fold change (FC)” value in data set [3] was 8 - 10. Also, the Activity entry in the data set on THP-1 [4] is listed as “Non-Toxic”. The minimum inhibitory concentration (MIC) in data set [1] is 0.195 µM (≈ 0.0753 µg/mL).
The like results for `COc1cc(-n2c(C(C)C)nc3cc(C(=O)O)ccc32)cc(OC)c1O` were, in that order, 8 - 10, “Non-Toxic” and 0.78 µM (≈ 0.278 µg/mL).
`CCN(CC)c1ccc(/C=C/C(=N/Nc2nc(C)cs2)C2=Cc3ccccc3C2)cc1` showed an MIC90 in data set [5] of 2.5 µg/mL (≈ 5.83 µM). In data set [6], this molecule displayed a logP of 6.03.
`COc1ccc(-n2c(C(C)C)nc3cc(C(=O)O)ccc32)cc1OC` showed an MIC in data set [1] of 25 µM (≈ 8.51 µg/mL). This counts as double-digit micromolar.
Same read-out and setting: to `CC(C)c1nc2cc(C(=O)O)ccc2n1-c1cccc([N+](=O)[O-])c1` belongs 25 µM (≈ 8.13 µg/mL).
Still for that read-out and setting: the same measure for `CC(C)c1nc2cc(C(=O)O)ccc2n1-c1ccncc1`: 25 µM (≈ 7.03 µg/mL); for `O=C1Cn2c(nc3ccccc32)-c2ccc(NC(=O)c3ccccc3)cc2N1`: more than 50 µM.
Still for that read-out and setting: the same measure for `CC(C)c1nc2cc(C(=O)O)ccc2n1-c1cccnc1`: 50 µM (≈ 14.1 µg/mL).
For the molecule `Cc1ccc(C(=O)N2CCC(Cn3c(C(C)C)nc4cc(C(=O)O)ccc43)CC2)cc1`, the minimum inhibitory concentration (MIC) in data set [1] was found to be 25 µM (≈ 10.5 µg/mL).
On the same count and under the same terms, to `COc1ccc(C(=O)Nc2ccc3c(c2)NC(=O)Cn2c-3nc3ccccc32)cc1` belongs 3.12 µM (≈ 1.25 µg/mL).
Take `Nc1ccc2c(c1)NC(=O)Cn1c-2nc2ccccc21`: the “fold change (FC)” value in data set [3] is reported as 8 - 10. Moreover, the Activity entry in the data set with THP-1 [4] was “Non-Toxic”. In data set [1], this molecule registered a minimum inhibitory concentration (MIC) of 0.0975 µM (≈ 0.0258 µg/mL).
In data set [1], `CC(C)c1nc2cc(C(=O)O)ccc2n1-c1ccccc1Cl` came in with an MIC of more than 50 µM.
With `O=C1Cn2c(nc3ccccc32)-c2ccc(NC(=O)c3ccc(Cl)cc3)cc2N1`, the “fold change (FC)” value in data set [3] is 8 - 10. Further, in the data set on THP-1 [4], the Activity entry is “Non-Toxic”. This molecule also yielded an MIC in data set [1] of 1.56 µM (≈ 0.628 µg/mL).
Turning to `COc1cccc(-n2c(C(C)C)nc3cc(C(=O)O)ccc32)c1O`, the Activity entry in the data set with THP-1 [4] is “Non-Toxic”. Moreover, inhibition of growth in data set [1] (MIC) required 0.78 µM (≈ 0.255 µg/mL).
As for `CC(C)c1nc2cc(C(=O)O)ccc2n1-c1ccc(O)cc1`, the MIC in data set [1] was determined as 50 µM (≈ 14.8 µg/mL).
As to `CC(C)c1nc2cc(C(=O)O)ccc2n1Cc1cccc(F)c1`, the MIC in data set [1] was 12.5 µM (≈ 3.9 µg/mL).
On the same count and under the same terms, the same measure for `COc1ccc(S(=O)(=O)Nc2ccc3c(c2)NC(=O)Cn2c-3nc3ccccc32)cc1`: 1.56 µM (≈ 0.678 µg/mL).
On the same count and under the same terms, the same measure for `CC(C)c1nc2cc(C(=O)O)ccc2n1-c1ccc(N(C)C)cc1`: 50 µM (≈ 16.2 µg/mL).
`O=C(CCc1ccccc1)Nc1cc2nc(C3CCCCC3)[nH]c2cc1N1CC1` came in with a logP in data set [6] of 4.57.
On to `NNC(=O)c1ccncc1` [ISONIAZID], for which the “fold change (FC)” value in data set [3] was determined as 30. Besides, in data set [1], it took 0.39 µM (≈ 0.0535 µg/mL) to inhibit growth (MIC).
